HSF1 inh: HSF1 inhibition | NIH3T3-HGL HSE-luciferase, MG132-induced, luminescence 8 h; active compounds read low | activity change, negative = inhibition, % at 7.5 µM (by protocol) | 300,000 compounds, 0.77% hits | AID 2098;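 active means more than half of replicate wells show activity change below -50%, luminescence cut by over half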;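 further: luciferase reports HSF-1 transcriptional activity via heat shock element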
HSF1 activator: increases HSF-1 driven luciferase reporter signal; NIH3T3-HGL HSF-1 luciferase reporter, MG132, 8 h; 100% = twice DMSO control signal; activation, % at 9 µM; 300,000 compounds, 1.7% hits;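 active means mean replicate activation of at least 50% with a set share of replicates each reaching 50%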
T cruzi repl: T. cruzi replication inhibition; AID 1885; inhibition, % (no concentration beside the values); T. cruzi beta-gal in NIH3T3, luminescence, 90 h; 300,000 compounds, 1.4% hits;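 active means mean inhibition across valid replicates above about 55%, limit read from the data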;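 further: signal also drops with host cell toxicity which is not excluded here; higher percent means less beta-gal luminescence so fewer parasites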
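System: Mouse NIH/3T3 fibroblasts infected with β-gal-expressing T. cruzi Tulahuen C4 | Quantity: NIH/3T3 cells, 5,000 per well | Reagent: 5000 reporter trypomastigotes per well | Dosing: Compound pinned at 50 nL/well, DMSO | Schedule: 3 h host attachment, then at least 90 h co-culture | Detection: GalScreen luminescence, 60 min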
Jurkat NFkB inh: inhibitors of the PMA/ionomycin-induced NF-kB reporter in Jurkat cells. inhibition, % at 4 µM. 330,000 compounds, 0.53% hits. PMA/ionomycin-induced NF-kB luciferase reporter, luminescence; in the data active means inhibition above about 50%
697 NFkB inh: lowers PMA/ionomycin-induced NF-kB signal in 697 B cells; inhibition, % at 4 µM; 330,000 compounds, 0.33% hits; 697 B-cell NF-kB luciferase reporter, 16 h; in the data active means inhibition above about 35%
GPR7 antagonist: blocks human GPR7 receptor signaling. inhibition, % at 4.4 µM. 290,000 compounds, 1.1% hits. AID 1861. GPR7-expressing cells, fluorescence antagonist assay. P48145; in the data active means inhibition above about 16%, passing the limit was not always enough;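 further: cells stimulated with the agonist NPW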
Target sequence (P48145 whole entry, looked up): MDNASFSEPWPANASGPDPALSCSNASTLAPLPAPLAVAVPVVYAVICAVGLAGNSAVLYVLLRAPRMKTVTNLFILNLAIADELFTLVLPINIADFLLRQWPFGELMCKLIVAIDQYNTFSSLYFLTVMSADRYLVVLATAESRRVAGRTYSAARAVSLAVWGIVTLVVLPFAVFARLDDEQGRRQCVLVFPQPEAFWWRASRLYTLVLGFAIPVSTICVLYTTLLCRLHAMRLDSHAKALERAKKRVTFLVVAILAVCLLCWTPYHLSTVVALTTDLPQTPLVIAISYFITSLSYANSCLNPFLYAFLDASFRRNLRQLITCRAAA
Numbers stand for hits; n = inactive; x = not tested or not shown. Only some compounds are listed: those with a hit (about 4.8% of all), similar ones and a draw of the others.

SMILES | HSF1 inh | HSF1 activator | T cruzi repl | Jurkat NFkB inh | 697 NFkB inh | GPR7 antagonist
COC(=O)CSc1nc2cc(C)ccc2cc1C#N | n | 65 | n | n | n | n
COc1cc(CNC(C)c2ccccc2)cc(Br)c1OCc1ccccc1 (stereo not given) | n | n | n | n | n | n
CCOC(=O)C1=C(CC)Nc2ccccc2N=C1NC(=O)Nc1ccc(Cl)c(Cl)c1 | n | n | 60.9 | n | n | n
Cc1ccc(S(=O)(=O)Nc2cccc3ncccc23)cc1 | n | n | n | n | n | n
Cc1ccc(O)c(NC(=O)c2onc(C)c2Cl)c1 | n | 154.9 | n | n | n | n
NCCCCCc1nnc(SC/C=C/c2ccccc2)o1 | n | 97 | n | n | n | n
Cc1ccc(C(=O)N2N=C3c4ccccc4S(=O)(=O)N3[C@H]2N(C)C)cc1 | n | n | n | n | n | n
CCCc1nnc(SCC(=O)Nc2ccccc2Cl)n1CC1CCCO1 (stereo not given) | n | n | n | n | n | n
CCOc1ccc(/C=C/C(=O)N(CC)CC(=O)Nc2ccc3c(c2)OCCO3)cc1OCC | n | n | n | n | n | n
Cc1ccnc(N2C(=O)c3cccc4c([N+](=O)[O-])ccc(c34)C2=O)c1 | n | n | 64 | n | n | n
O=C(Nc1cccc(F)c1)NC1CCN(Cc2ccccc2)CC1 | n | n | 60 | n | n | n
COc1ccc(S(=O)(=O)Nc2ccncc2)c(C)c1C | n | 60 | n | n | n | n
COc1ccc(C)cc1N1CC(C(=O)OCc2nc(N)nc(Nc3ccccc3C)n2)CC1=O (stereo not given) | x | x | x | n | n | x
Cc1sc(NC(=O)C2CCCCC2C(=O)O)c(C(N)=O)c1-c1ccccc1 (stereo not given) | n | n | n | n | n | n
C=CCSc1nnc(-c2sc(-c3ccccc3)nc2C)n1C | n | n | n | n | n | n
Cc1cccc(NC(=O)c2nc[nH]c2C(=O)N2CCN(c3ccccc3)CC2)c1 | x | x | x | n | n | x
NC(=O)c1c(NC(=O)CCCn2cnc([N+](=O)[O-])n2)sc2c1CCCC2 | n | n | 60 | n | n | n
Cc1ccc(SCC(=O)OCC(=O)N(CCC#N)c2ccccc2)cc1C | n | n | n | n | n | x
COCc1ccc(O)c2ncccc12 | n | n | n | n | n | n
O=C(NC(=S)Nc1cccc([N+](=O)[O-])c1)C1CCCC1 | n | n | n | n | n | 20
O=C(N/N=C/C(Br)=C\c1ccccc1)c1ccc2nc[nH]c2c1 | n | 125 | n | n | n | n
O=C(N/N=C/c1ccc([N+](=O)[O-])o1)c1cc2ccccc2o1 | n | n | 63.7 | n | n | n
Cc1cc(C)cc(NC(=O)c2sc3nc4n(c(=O)c3c2C)CCC4)c1 | n | n | n | n | n | n
Cc1cccc(OCc2nc(C#N)c(N3CC(C)CC(C)C3)o2)c1 (stereo not given) | n | n | n | n | n | 20.9
Cc1cc(Nc2nc3ccccc3nc2Cl)n(-c2ccc([N+](=O)[O-])cc2)n1 | n | n | 55 | n | n | n
SMILES | HSF1 inh | HSF1 activator | T cruzi repl | Jurkat NFkB inh | 697 NFkB inh | GPR7 antagonist
CC(=O)C1=C(C)OC2(O)c3ccccc3C(=O)C12O (stereo not given) | n | 59 | n | n | n | n
O=C(c1ccco1)N1CCN(c2ncnc3c(-c4ccccc4)nsc23)CC1 | n | 51 | n | n | n | n
Fc1ccc2c(c1)[C@H]1OCC[C@H]1[C@@H](c1ccco1)N2 | n | n | n | n | n | n
CCOC(=O)c1c(-c2ccccc2)csc1NC(=S)N(CC)CC | n | n | n | x | x | n
O=C(NCCc1ccccc1)C1CCC(=O)N(Cc2cccc(C(F)(F)F)c2)C1 (stereo not given) | n | n | n | n | n | n
C=CCN(C(=O)C1=NN(C2CCS(=O)(=O)C2)C(=O)CC1)c1nc(-c2ccc([N+](=O)[O-])cc2)cs1 (stereo not given) | n | n | n | n | n | n
O=C(Nc1ccc(S(=O)(=O)N2CCOCC2)cc1)c1ccc([N+](=O)[O-])cc1Cl | n | n | 73 | n | n | n
N#Cc1c2ccc([N+](=O)[O-])cc2[n+]([O-])n1-c1ccccc1 | x | x | x | n | n | x
Cc1cc(C)n2cc(CSc3ccc(Cl)cc3)nc2n1 | n | n | n | n | n | n
CCN(c1cccc(C)c1)S(=O)(=O)c1nnc(NC(=O)c2ccco2)s1 | n | n | n | n | n | n

High-throughput results: PubChem, several laboratories
